KCNK9 inh: inhibitors of human KCNK9 two-pore domain potassium channel; 310,000 compounds, 1.2% hits; HEK293 KCNK9, FluxOR thallium flux fluorescence; hits give low values; B-score at 10 µM; Q9NPC2;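 active means ratio B-score over 3 SD below the library mean, with starting fluorescence within 5 SD of its mean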;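 further: negative B-score means less thallium flux so channel inhibition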
hERG protect: compounds protecting human hERG from proarrhythmic drug block; CHO-hERG, FluxOR thallium flux, dofetilide IC70 present; 310,000 compounds, 0.51% hits; activation (rescue from dofetilide block), less the hit threshold, % at 10 µM; Q12809;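 active means activation above the mean of controls blocked by dofetilide plus 5 SD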;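 further: thallium influx through hERG after potassium depolarization seen as dye fluorescence rise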
Kir21 block: blocks the mouse Kir2.1 inward-rectifier potassium channel. P35561. HEK293-Kir2.1, FluxOR thallium flux fluorescence; hits give low values. B-score at 10 µM. 310,000 compounds, 0.85% hits;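 active means fluorescence ratio B-score at or below minus 3 SD of library scores, with starting-brightness B-score within 2 SD, cut at about -4.2 in these data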;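 further: channel flux triggered by added potassium and thallium sulfate stimulus; B-score of peak minus minimum fluorescence over baseline after thallium stimulus; more negative B-score means stronger Kir2.1 block with less thallium influx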
KCNQ1 inh: human KCNQ1 channel inhibition. P51787. CHO-K1 KCNQ1, FluxOR thallium flux fluorescence; hits give high values. B-score at 10 µM. 310,000 compounds, 1.3% hits. AID 2642;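 active means compounds whose thallium flux B-score, printed positive for inhibition, exceeds three library SD while starting fluorescence stays within three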;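 further: channel opened by potassium depolarization with thallium stimulus after 20 min compound exposure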
KCNQ1 pot: potentiates or activates the human KCNQ1 potassium channel | CHO-K1 KCNQ1, thallium flux FluxOR fluorescence; hits give high values | 310,000 compounds, 0.35% hits | B-score at 10 µM | P51787 | AID 2648;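 active means fluorescence ratio B-score, a plate-corrected score, at least three library SD, with initial intensity B-score within 5 SD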
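Assay system: stable KCNQ1 CHO-K1 line; medium: assay buffer, equal DMSO in all wells; timing: 90 min dye loading and 20 min compound exposure, both at room temperature; technique: kinetic FluxOR thallium fluorescence, 10-s 1-Hz baseline, 110-s post-stimulus read; read-out basis: B score of baseline-normalized fluorescence ratio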
KCNK3 block: human KCNK3 channel inhibition, primary screen | 340,000 compounds, 0.84% hits | O14649 | CHO-KCNK3 thallium flux, FluxOR fluorescence; hits give low values | B-score at 10 µM;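 active means B-score under library mean minus 4 SD, starting fluorescence ratio at most library mean plus 5 SD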;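 further: more negative B-score means stronger inhibition of thallium flux through KCNK3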
Of the large screens only hits and unclear results are named; the others gave an inactive call; ! = not active in a repeat. The list is not random: actives were taken first. Their share in the collection is about 3.8%.

O=c1c2ccccc2[nH]c(=S)n1CCN1CCCCC1	none
O=C(Nc1ccccc1F)NC1CC1	hERG protect 5.8
CCC1(C)Cc2ccccc2-c2nc(NN)[nH]c(=O)c21 (stereo not drawn)	none
COc1cc(CNCc2ccccc2Cl)ccc1OCC(=O)NC1CCCCC1	Kir21 block -4.7
N#CC1=C(N)SC(N)=C(C#N)C1Cc1ccccc1	KCNQ1 inh 9
O=C(CCC1CCCCC1)NCCS(=O)(=O)N1CCN(c2ccc(F)cc2)CC1	none
Cc1c(Cc2ccccc2)c(=O)oc2cc(O)cc(O)c12	Kir21 block -5.28
COc1ccccc1CCNS(=O)(=O)CCNC(=O)c1ccc2c(c1)OCO2	none
COc1ccc(N2C(=O)C3NN=C(C(=O)OCc4ccccc4)C3C2=O)cc1 (stereo not drawn)	none
CN(C)c1ccc(/C=C/c2ccc3ccccc3[n+]2C)cc1	Kir21 block -14, KCNQ1 inh 9
N#Cc1ccccc1OCC(=O)OCC(=O)NC1CCS(=O)(=O)C1 (stereo not drawn)	none (no result: KCNK9 inh, hERG protect, Kir21 block, KCNQ1 inh, KCNQ1 pot)
CC(Sc1ncn[nH]1)C(=O)Nc1ccc(Cl)cn1 (stereo not drawn)	none
C/C(CC(=O)Nc1ccccc1-c1ccccc1)=N\NC(=O)COc1ccc(C)cc1Br	KCNQ1 inh 6
CC(CNC(=O)c1cc(COc2ccc3ncccc3c2)on1)c1ccccc1 (stereo not drawn)	none
CCC(c1nnnn1Cc1ccco1)N1CCC(C(N)=O)CC1 (stereo not drawn)	none
Cc1cccc(C(=O)NCC(=O)OC(C)C(=O)Nc2ccc(Cl)cn2)c1 (stereo not drawn)	none
Cc1ccccc1S(=O)(=O)Oc1cccc2c(O)cccc12	Kir21 block -4.3
Cc1ccc(SCCNC(=S)Nc2ccccc2)cc1	none
CCC(C)NC(=O)c1cc(Cl)c(NC(=O)C2=C(C)OCCS2)cc1OC (stereo not drawn)	KCNQ1 pot 44
CCOC(=O)c1n[nH]n2c1nc(=O)c1ccccc12	none
C/C(=C\C(=O)C(F)(F)F)Nc1ccc(C(F)(F)F)cc1	none
Cc1ccc(NC(=O)CSCC(=O)Nc2cc(Cl)ccc2N2CCOCC2)cc1	KCNQ1 inh 6
CCOC(=O)c1cc2c(=O)n3ccccc3nc2n(Cc2ccco2)c1=NC(=O)c1cccnc1	KCNQ1 inh 7
Oc1ccc(N=Nc2ccc3c(c2)OCO3)c2ccccc12	KCNQ1 pot 9 (no result: KCNK3 block)
O=C(Nc1cccnc1)C1CC(=O)N(c2ccc(F)cc2)C1 (stereo not drawn)	none
CC(C)c1ccc(NC(=O)C(c2ccc3c(c2)OCO3)N2CCCCC2)cc1 (stereo not drawn)	KCNK9 inh -7.38
Cc1ccc(O)c(C(=O)CC(=O)c2cccc(F)c2)c1	KCNQ1 pot 27
CC(C)Cc1nnc(NC(=O)CCS(=O)(=O)c2ccc(Cl)cc2)s1	none
Oc1c(Br)cc(Br)cc1C=NCc1ccccc1	KCNQ1 pot 22
CCCCOc1ccc(-c2c(C#N)c(N)[nH]c(=S)c2C#N)cc1	hERG protect 8.4
COc1ccc(NC(=O)CC2CCCCC2)cc1OC	hERG protect 5.7
O=C(NC(=S)N1CCCC1)c1ccccc1	none
O=C(O)CC1(CC(=O)Nc2ccc(Cl)cc2C(=O)c2ccccc2)CCCC1	none
O=C(O)CC1CCC1CC(=O)O (stereo not drawn)	none (no result: KCNK9 inh, hERG protect, Kir21 block, KCNQ1 inh, KCNQ1 pot)
CCNC(=S)N/N=C/c1ccc(F)cc1	none (no result: KCNK3 block)
O=C(O)C/C(=C\c1cc(Br)cs1)c1nc2ccccc2o1	hERG protect 6.1
COc1ccc(-n2c(C)nn(CCOc3ccccc3)c2=O)cc1	none
COc1ccc(-c2nc(C#N)c(NC(C)C)o2)cc1	none
Nc1nc(O)c(N=Nc2ccc(S(N)(=O)=O)cc2)c(=O)[nH]1	hERG protect 4.8 (no result: KCNK3 block)
CCCn1cc(SCC(=O)NCc2ccco2)c2ccccc21	Kir21 block -5.16
CCn1c(SCC(=O)OCc2ccccc2)nnc1-c1ccco1	Kir21 block -5.9
CCCCNC(=O)NNC(=O)COc1cccc(C)c1C	none
CC(Sc1nnc2ccccn12)C(=O)Nc1ccc(Cl)cn1 (stereo not drawn)	none
O=C(CSc1nc(C(F)(F)F)cc(=O)[nH]1)Nc1cccc2ccccc12	none
Cc1cccc(NC(=S)NC(=O)c2ccco2)c1C	hERG protect 22.1, KCNQ1 pot 33
Cc1noc(C)c1CSc1nnc2scc(-c3ccc(Cl)cc3)n12	Kir21 block -4.4
O=C(NC(=S)N1CCCCCC1)c1ccc(Cl)cc1Cl	hERG protect 7.0, KCNQ1 pot 21
O=C(CC1C(=O)NCCN1Cc1ccccc1)NCCCOc1cccnc1 (stereo not drawn)	none
CC(=O)c1ccc(N=Nc2c(C)[nH]n(-c3ccccc3)c2=O)cc1	KCNQ1 inh 6
CC(Sc1nnc2ccccn12)C(N)=O (stereo not drawn)	hERG protect 5.0
Cc1nc2c(C(=O)NCCC(C)C)c[nH]n2c(=O)c1Cc1ccccc1F	KCNQ1 inh 6
CCN(CC)CCCN1C(=O)c2oc3ccccc3c(=O)c2C1c1cccs1 (stereo not drawn)	hERG protect 26, KCNQ1 pot 15 (no result: KCNK3 block)
COC(=O)C1=C(C)OC(N)=C(C#N)C1c1ccccc1 (stereo not drawn)	none
CC(C)Cn1c(SCC(=O)c2ccc(Cl)s2)nnc1-c1ccco1	Kir21 block -9.4
CCN(CC)CCCN(C(=O)c1cccc(C)c1)c1nc(-c2ccc(OC)cc2)cs1	none
O=C1C=CC(=O)C(C2=C3C(=O)N(CCc4ccccc4)CC(=O)N3CCC2)=C1	Kir21 block -7.03 (no result: KCNK3 block)
COc1ccc(C(=O)O)cc1S(=O)(=O)Nc1ccccc1-c1ccccc1	none
COc1ccc(CCNC(=O)COc2ccc(N(C)S(=O)(=O)c3ccc(Cl)cc3)cc2)cc1	Kir21 block -5.9
Cc1cccc(C(=O)N2CC(=O)Nc3ccc(F)cc3C2c2ccc(F)cc2)c1 (stereo not drawn)	none
CN(C(=O)Cn1nnc(-c2cccnc2)n1)C1CCCCC1	none (no result: KCNK3 block)
O=C(Nc1ccccc1N1CCN(C(=O)c2ccccc2)CC1)c1cc2ccccc2o1	KCNK3 block -9.7 (no result: KCNK9 inh, hERG protect, Kir21 block, KCNQ1 inh, KCNQ1 pot)
